Published values pooled from the literature.
Compare with care: the assays were run in different laboratories.

SMILES	cell line	assay	conditions	quantity	value
CN(C)C(=O)c1cc2cnc(Nc3ccc(N4CCNCC4)cn3)nc2n1C1CCCC1	human Neutrophil	superoxide release, inhibitor	–	IC50	0.83 µM
C=CC(=O)c1cccnc1Nc1cc(C(F)(F)F)ccc1OC	NCI-H226	cell growth or viability, CCK-8	72 h	GI50	16.2 µM
CC(C)c1ccccc1[C@@H]1CCCN1C1CC2(CCN(c3ccc(C(=O)NS(=O)(=O)c4ccc(NC[C@H]5CC[C@](C)(O)CC5)c([N+](=O)[O-])c4)c(Oc4cnc5[nH]ccc5c4)c3)CC2)C1	SU-DHL-8	cell growth or viability, ATP luminescence	48 h	IC50	4.45 µM
O=C(O)c1ccc2c(c1)nc(Nc1cccc(Cl)c1)c1ccncc12	NCI-H226	cell growth or viability, crystal violet	48 h	IC50	5.8 µM
C=C(F)C(=O)N1CCN(c2nc(OC[C@@H]3CCCN3C)nc3c2CCN(c2cccc4cccc(Cl)c24)C3)C[C@@H]1CC#N	SNU1	cell growth or viability, ATP luminescence	3D culture	IC50	> 1 µM
O=C(O)c1ccccc1Nc1cccc(C(F)(F)F)c1	NCI-H226	cell growth or viability, CCK-8	72 h	GI50	> 40 µM
O=C(NO)c1ccc(CNc2nc3cccc(-c4ccc5c(c4)OCO5)n3n2)cc1	NCI-H226	cell growth or viability, SRB	–	GI50	0.58 µM
C=CC(=O)c1cccnc1Nc1cccc(C(F)(F)F)c1	NCI-H226	cell growth or viability, CCK-8	72 h	GI50	29.1 µM
C=CC(=O)NC1CCN(c2ncc3ncnc(Nc4ccc(Oc5ccc6c(c5)ncn6C)c(C)c4)c3n2)CC1	ABC-1	cell growth or viability	–	EC50	964 nM
